Source: ChEMBL document CHEMBL4196173, “Stabilized β-Hairpin Peptide Inhibits Insulin Degrading Enzyme” (J Med Chem, 2018)
Calls of active or inactive are those of the source. The rule behind the calls is not given here.

Experiments:
Mus musculus [1] = assay: AUC (0 to 43 hrs) in lean C57BL/6J mouse at 100 mg/kg, ip by LC-MS analysis; format: ADME, organism-based; parameters: time < 43 hr, dose 100 mg/kg, route intraperitoneal; settings: in vivo
Method in brief: (§1)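 Male lean C57BL/6J mice, 13–15 weeks old, given one i.p. dose of 100 mg kg−1 (n = 5). Tail or eye-socket blood was taken from 20 min to 43 h and spun to plasma. 30 μL plasma was mixed with 100 μL 10% TCA in H2O/CH3CN (1:1) and chilled at 277 K for 15 min. After centrifugation the peptide left in the supernatant was quantified by LC–MS. Two independent experiments.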

[2] = Hemolytic activity against mouse RBC at 300 uM after 1 hr at 310 K; format: ADME, cell-based, Erythrocyte; settings: mouse red blood cells (erythrocytes), read-out: Activity
Method in brief: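 Fresh mouse red cells were washed six times and suspended at 1 × 10^8 cells/mL in PBS. Peptides at 2.3–300 μM were added for 1 h at 310 K. After centrifugation, hemoglobin in the supernatant was read at 576 nm. PBS served as 0% and 0.1% Triton X-100 as 100% lysis. Three independent experiments in duplicate.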

[3] = Drug uptake in brain parenchyma of lean C57BL/6J mouse at 40 mg/kg, iv using cy5-labeled compound by two-photon microscopic analysis; settings: in vivo
Mus musculus [4] = assay: Hypoglycemic activity in lean C57BL/6J mouse at 80 mg/kg, ip administered 30 min prior to insulin injection measured up to 75 mins post insulin injection by ITT; format: functional, organism-based
Method in brief: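 Lean male mice were fasted 6 h, then given 80 mg kg−1 i.p. or PBS (n = 6) 30 min before subcutaneous insulin (0.25 U kg−1 in saline). Tail blood glucose was read at −30 to 75 min. Mean ± SEM, two-tailed t test, repeated three times.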

Mus musculus [5] = assay: Effect on amyloid beta (1-40) levels in lean C57BL/6J mouse brain at 80 mg/kg, ip administered per another day measured after 4 hrs to 11 days post injection by ELISA; format: ADME, organism-based; settings: in vivo
Method in brief: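 Male lean C57BL/6J mice received 80 mg kg−1 i.p. every other day (n = 5) or PBS vehicle. Brains (~350 mg) were Dounce-homogenized in PBS with 1 mM PMSF and spun at 13,000 rpm for 30 min at 277 K. Supernatant Aβ(1–40) was measured by ELISA at 4 h, 24 h, 7 days and 11 days. Mean ± SEM, two-tailed t test.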

[6] = Drug uptake in human HeLa cells at 5 uM using FITC-labeled compound after 2 hrs at 310 K by LC-MS analysis; format: ADME, cell-based
Method in brief: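 HeLa cells were exposed to FITC-labelled peptide for 2 h, washed with PBS and 0.4% trypan blue, then trypsinized, washed and lysed. The lysates were examined by LC–MS.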

[7] = Cmax in lean C57BL/6J mouse at 100 mg/kg, ip by LC-MS analysis; format: ADME, organism-based; parameters: dose 100 mg/kg, route intraperitoneal; settings: in vivo; method in brief: as §1
[8] = molecular target: Insulin-degrading enzyme (Homo sapiens) (UniProt P14735); assay: Inhibition of IDE (unknown origin) assessed as potentiation of insulin-induced AKT phosphorylation in rat skeletal muscle cells at 100 uM preincubated up to 12 hrs followed by insulin addition and measured after 10 mins by Western blot analysis; format: cell-based
Method in brief: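 Rat skeletal muscle cells were treated with 100 nM IDE plus peptide, for 10 min or at time points up to 24 h with 100 μM. Insulin (10 nM) was then added for 10 min. RIPA lysates were run on 10% SDS-PAGE and blotted for pAKT and AKT with GAPDH as loading control. Densitometry on three regions, two-tailed t test.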

[9] = Metabolic stability in 25% mouse serum assessed as compound remaining at 250 uM up to 24 hrs by LC-MS analysis; format: ADME, cell-free
Method in brief: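 Peptide at a final 250 μM in 25% mouse serum was incubated at 310 K for 0–24 h. Samples were quenched in 12% TCA in H2O/CH3CN (1:1) and chilled at 277 K for 15 min. After centrifugation, the intact peptide in the supernatant was quantified by LC–MS. Three independent experiments.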

Insulin-degrading enzyme = molecular target: T1, Insulin-degrading enzyme (Mus musculus, UniProt Q9JHR7); assay: Inhibition of mouse His-tagged IDE (42 to 1019 residues) using fluorophore/quencher-tagged RPPGFSAFK(Dnp)-OH peptide as substrate preincubated for 10 mins followed by substrate addition measured over 5 mins by TR-FRET assay
T1 sequence (Q9JHR7 whole entry): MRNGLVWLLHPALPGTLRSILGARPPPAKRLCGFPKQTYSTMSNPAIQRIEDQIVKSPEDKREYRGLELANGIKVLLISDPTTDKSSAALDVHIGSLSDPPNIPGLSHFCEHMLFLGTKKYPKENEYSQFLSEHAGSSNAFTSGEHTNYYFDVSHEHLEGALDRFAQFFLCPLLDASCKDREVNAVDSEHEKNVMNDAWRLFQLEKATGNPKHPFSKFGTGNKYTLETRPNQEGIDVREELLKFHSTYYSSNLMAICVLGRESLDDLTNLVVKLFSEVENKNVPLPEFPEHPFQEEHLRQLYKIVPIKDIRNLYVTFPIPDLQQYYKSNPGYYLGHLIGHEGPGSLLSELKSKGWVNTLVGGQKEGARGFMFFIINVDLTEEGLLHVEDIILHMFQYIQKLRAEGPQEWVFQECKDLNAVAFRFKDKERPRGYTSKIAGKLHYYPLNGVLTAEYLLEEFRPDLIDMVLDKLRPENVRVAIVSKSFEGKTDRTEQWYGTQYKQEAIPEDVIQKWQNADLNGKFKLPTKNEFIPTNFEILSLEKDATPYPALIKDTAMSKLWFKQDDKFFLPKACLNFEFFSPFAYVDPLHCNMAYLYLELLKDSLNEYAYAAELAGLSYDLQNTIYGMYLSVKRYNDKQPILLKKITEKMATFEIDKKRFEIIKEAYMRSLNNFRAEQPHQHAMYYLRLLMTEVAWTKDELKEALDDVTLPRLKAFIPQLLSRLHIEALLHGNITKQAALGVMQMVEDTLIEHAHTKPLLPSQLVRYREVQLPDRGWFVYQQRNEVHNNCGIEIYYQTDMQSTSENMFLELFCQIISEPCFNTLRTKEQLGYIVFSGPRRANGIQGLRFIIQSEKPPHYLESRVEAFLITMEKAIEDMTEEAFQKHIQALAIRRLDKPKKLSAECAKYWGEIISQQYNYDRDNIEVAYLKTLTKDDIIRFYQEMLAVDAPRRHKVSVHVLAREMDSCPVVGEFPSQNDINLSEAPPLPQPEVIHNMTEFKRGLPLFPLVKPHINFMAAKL

Insulin-degrading enzyme (Homo sapiens), sequence (P14735 whole entry): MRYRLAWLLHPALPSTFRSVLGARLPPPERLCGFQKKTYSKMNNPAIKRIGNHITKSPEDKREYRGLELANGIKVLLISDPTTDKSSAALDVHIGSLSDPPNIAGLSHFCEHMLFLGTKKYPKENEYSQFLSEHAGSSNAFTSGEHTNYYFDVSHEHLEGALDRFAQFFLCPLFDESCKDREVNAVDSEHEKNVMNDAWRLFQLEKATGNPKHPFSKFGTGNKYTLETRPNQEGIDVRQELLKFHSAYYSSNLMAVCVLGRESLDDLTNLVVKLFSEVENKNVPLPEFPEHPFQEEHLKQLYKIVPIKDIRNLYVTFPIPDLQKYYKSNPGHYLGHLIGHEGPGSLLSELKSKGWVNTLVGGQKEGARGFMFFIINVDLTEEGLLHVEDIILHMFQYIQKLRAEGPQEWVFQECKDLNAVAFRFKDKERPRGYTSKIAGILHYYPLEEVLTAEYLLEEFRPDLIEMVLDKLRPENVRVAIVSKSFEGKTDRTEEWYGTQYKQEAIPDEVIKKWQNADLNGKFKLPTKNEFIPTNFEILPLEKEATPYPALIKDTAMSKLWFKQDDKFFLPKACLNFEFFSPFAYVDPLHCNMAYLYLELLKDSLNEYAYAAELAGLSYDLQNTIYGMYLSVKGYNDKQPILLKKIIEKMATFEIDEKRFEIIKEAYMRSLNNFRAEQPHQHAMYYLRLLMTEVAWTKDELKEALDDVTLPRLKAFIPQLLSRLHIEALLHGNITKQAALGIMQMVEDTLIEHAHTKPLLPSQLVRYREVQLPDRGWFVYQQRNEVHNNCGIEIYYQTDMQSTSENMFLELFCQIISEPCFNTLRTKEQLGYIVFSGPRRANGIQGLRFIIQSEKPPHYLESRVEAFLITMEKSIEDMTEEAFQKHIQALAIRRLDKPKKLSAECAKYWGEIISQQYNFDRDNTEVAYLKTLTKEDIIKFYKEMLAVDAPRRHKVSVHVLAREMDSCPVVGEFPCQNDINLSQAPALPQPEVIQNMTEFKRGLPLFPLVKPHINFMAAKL

**Q.** With `CC(=O)N[C@@H](CCC(=O)O)C(=O)N[C@@H](Cc1c[nH]c2ccccc12)C(=O)N[C@@H](CCCNC(=N)N)C(=O)N[C@@H](Cc1ccccc1)C(=O)N[C@H]1CC(=O)NC[C@@H](C(=O)N[C@@H](CC(C)C)C(=O)N[C@@H](Cc2ccc(O)cc2)C(=O)N[C@@H](CC(C)C)C(=O)N[C@H](C(=O)N[C@@H](CS)C(=O)NCC(N)=O)C(C)C)NC(=O)[C@H](CCC(=O)O)NC(=O)[C@@H]2CCCN2C(=O)[C@H]2CCCN2C(=O)CNC1=O` as the compound, how does the AUC (Mus musculus [1]) read?
**A.** The AUC was 7600 µg·h/mL.

**Q.** What about the hemolysis at 1 h, 300 µM [2] of the same compound?
**A.** The hemolysis at 1 h, 300 µM was under 10%.

**Q.** What about the Drug uptake [3] of the same compound?
**A.** Its Drug uptake is “Not Active”.

**Q.** And the Activity (Mus musculus [4])?
**A.** The Activity was “Active”.

**Q.** And the Activity (Mus musculus [5])?
**A.** Its Activity is “Non-Toxic”.

**Q.** And the Drug uptake [6]?
**A.** The Drug uptake was “Active”.

**Q.** And the Cmax [7]?
**A.** The Cmax was 619 µg/mL.

**Q.** And the inhibition [8]?
**A.** Its inhibition is “Active”.

**Q.** What about the Stability [9] of the same compound?
**A.** Its Stability is “Unstable”.

**Q.** What about the IC50 (Insulin-degrading enzyme) of the same compound?
**A.** The IC50 was 22 nM.
